Source: ChEMBL document CHEMBL1148824, “Quinazolinone derivatives as orally available ghrelin receptor antagonists for the treatment of diabetes and obesity” (J Med Chem, 2007)
≈ marks a conversion by molar mass, not a printed value.

What was measured:
[1] = molecular target: Ghrelin receptor (Ovis aries, UniProt Q8MHZ5); assay: Displacement of [125I]ghrelin from ovine recombinant GHSR1a expressed in HEK293F cells after 6 hrs by scintillation proximity assay; format: cell-based
[2] = molecular target: Cytochrome P450 2D6 (Homo sapiens, UniProt P10635); assay: Inhibition of CYP2D6; format: ADME
Cytochrome P450 2D6, sequence (P10635 whole entry): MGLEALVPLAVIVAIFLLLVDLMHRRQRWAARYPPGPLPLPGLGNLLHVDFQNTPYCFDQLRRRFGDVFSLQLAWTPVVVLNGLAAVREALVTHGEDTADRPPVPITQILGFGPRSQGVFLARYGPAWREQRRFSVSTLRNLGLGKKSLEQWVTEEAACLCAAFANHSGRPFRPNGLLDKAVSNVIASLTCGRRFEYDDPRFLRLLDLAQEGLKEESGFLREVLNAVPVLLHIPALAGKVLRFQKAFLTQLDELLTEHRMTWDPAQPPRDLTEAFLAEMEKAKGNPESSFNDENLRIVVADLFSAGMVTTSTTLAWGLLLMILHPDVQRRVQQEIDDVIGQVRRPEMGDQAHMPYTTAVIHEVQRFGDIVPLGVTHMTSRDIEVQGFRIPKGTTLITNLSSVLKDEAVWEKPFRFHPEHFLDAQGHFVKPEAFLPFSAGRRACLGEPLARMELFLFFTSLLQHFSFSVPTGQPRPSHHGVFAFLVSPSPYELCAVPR

[3] = Cmax in Wistar rat at 3 mg/kg, po; format: ADME, organism-based; design: dose 3 mg/kg, route oral; conditions: in vivo
Outline: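 Wistar rat pharmacokinetic screen; single oral dose of 3 mg/kg in PEG400/methanesulfonic acid (80:20) vehicle; plasma exposure measured.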

[4] = molecular target: T1, 5-hydroxytryptamine receptor 2C (Homo sapiens, UniProt P28335); assay: Displacement of […] from 5HT2c receptor
T1 sequence (P28335 whole entry): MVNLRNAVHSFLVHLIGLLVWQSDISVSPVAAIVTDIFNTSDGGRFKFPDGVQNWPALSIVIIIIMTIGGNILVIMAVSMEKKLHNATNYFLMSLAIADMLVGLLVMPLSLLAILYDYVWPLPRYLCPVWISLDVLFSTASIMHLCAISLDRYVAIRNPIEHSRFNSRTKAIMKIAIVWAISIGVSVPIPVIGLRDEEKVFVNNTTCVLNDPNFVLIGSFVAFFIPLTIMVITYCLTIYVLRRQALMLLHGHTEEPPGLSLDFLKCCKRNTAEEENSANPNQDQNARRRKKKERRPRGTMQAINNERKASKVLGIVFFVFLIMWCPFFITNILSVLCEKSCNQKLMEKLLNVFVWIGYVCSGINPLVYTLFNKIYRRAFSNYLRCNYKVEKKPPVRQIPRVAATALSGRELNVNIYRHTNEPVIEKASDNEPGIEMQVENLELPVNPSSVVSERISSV

[5] = molecular target: T2, Growth hormone secretagogue receptor type 1 (Homo sapiens, UniProt Q92847); assay: Antagonist activity at human recombinant GHSR1a expressed in HEK293F cells by [35S]GTP-gamma-S binding assay; format: functional, cell-based
T2 sequence (Q92847 whole entry): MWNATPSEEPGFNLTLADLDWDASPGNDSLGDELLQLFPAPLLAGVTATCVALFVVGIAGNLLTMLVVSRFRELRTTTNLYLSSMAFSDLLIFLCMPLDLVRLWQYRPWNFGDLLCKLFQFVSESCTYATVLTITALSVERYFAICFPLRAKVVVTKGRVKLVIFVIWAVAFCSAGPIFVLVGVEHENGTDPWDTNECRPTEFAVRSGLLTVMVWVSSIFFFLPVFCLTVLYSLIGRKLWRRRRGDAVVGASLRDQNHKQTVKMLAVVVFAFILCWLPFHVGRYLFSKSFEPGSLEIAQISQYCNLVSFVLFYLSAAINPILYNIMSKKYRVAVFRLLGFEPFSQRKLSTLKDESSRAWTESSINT
Outline: (§1)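 Functional read-out as GTPγS binding to membranes from HEK293F cells overexpressing recombinant GHS-R1a; values are the mean of at least two replicates.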

[6] = molecular target: T2, Growth hormone secretagogue receptor type 1; assay: Agonist activity at human recombinant GHSR1a expressed in HEK293F cells assessed as stimulation of [35S]GTP-gamma-S binding relative to ghrelin; format: functional, cell-based; outline: as §1
[7] = Aqueous solubility at pH 7.2; format: physicochemical
[8] = system: Mus musculus; assay: Increase in food intake in DIO C57BL/6 mouse at 30 mg/kg, after 5 hrs relative to control; format: functional
[9] = Cmax in po dosed DIO C57BL/6 mouse after 5 hrs; format: ADME, organism-based; design: route oral; conditions: in vivo
[10] = system: Brain; assay: Drug level in po dosed DIO C57BL/6 mouse brain after 5 hrs relative to plasma concentration; format: ADME, organism-based
[11] = system: Rattus norvegicus; assay: Decrease in blood glucose level in DIO Wistar rat using at 10 mg/kg after 5 hrs by IPGTT test relative to control; format: functional; design: scale not given: the % may be the effect or the level left

Ghrelin receptor, sequence (Q8MHZ5 whole entry): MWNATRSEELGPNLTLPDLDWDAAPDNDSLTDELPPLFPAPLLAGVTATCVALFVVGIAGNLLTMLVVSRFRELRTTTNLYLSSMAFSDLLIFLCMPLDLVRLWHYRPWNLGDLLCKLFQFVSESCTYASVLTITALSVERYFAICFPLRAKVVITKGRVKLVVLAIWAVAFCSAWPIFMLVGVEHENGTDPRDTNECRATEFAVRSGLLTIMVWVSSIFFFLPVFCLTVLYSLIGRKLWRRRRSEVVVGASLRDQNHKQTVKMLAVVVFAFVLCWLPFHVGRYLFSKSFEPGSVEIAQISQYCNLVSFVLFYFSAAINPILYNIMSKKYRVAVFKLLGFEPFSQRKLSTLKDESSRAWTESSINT

Row | Ki [1] | Cmax [3] | Kb [5] | E/Emax [6] | Compound | other results
1 | 440 nM | 200 nM |  |  | CC(C)N1CCC[C@H](Cn2cnc3ccc(-c4ccc(Cl)cc4)cc3c2=O)C1 | IC50 [2]: 200 nM; Ki [4]: > 1000 nM
2 | 26 nM | 30 nM | 36 nM | -18% | CCN1CCC=C(Cn2c(-c3ccccc3C)nc3ccc(-c4ccc(Cl)cc4)cc3c2=O)C1 | 
3 | 240 nM |  |  |  | CCN1CCC[C@@H](Cn2c(-c3ccc(C(F)(F)F)cc3)nc3ccc(-c4ccc(Cl)cc4)cc3c2=O)C1 | 
4 | 0.47 nM | 310 nM | 0.97 nM | 23% | Cc1ccccc1-c1nc2ccc(Oc3ccc(F)cc3)cc2c(=O)n1CC1CCCN(C(C)C)C1 (stereo unspecified) | 
5 | 0.9 nM |  |  |  | Cc1ccccc1-c1nc2ccc(Oc3ccc(F)cc3)cc2c(=O)n1C[C@H]1CCCN(C(C)C)C1 (stereo in doubt; (S)-35) | 
6 | 7 nM | 20 nM | 13 nM | 12% | Cc1ccccc1-c1nc2ccc(-c3ccc(Cl)cc3)cc2c(=O)n1CC1CCCNC1 (stereo unspecified) | 
7 | 4 nM | 210 nM | 7.6 nM | -5% | CC(C)c1nc2ccc(Oc3ccc(F)cc3)cc2c(=O)n1C[C@H]1CCCN(C(C)C)C1 | solubility [7]: 100 µM (≈ 43.8 µg/mL); IC50 [2]: 7200 nM; Ki [4]: > 1000 nM
8 | 4 nM | 140 nM | 6.4 nM | -20% | COCCN1CCCC(Cn2c(-c3ccccc3C)nc3ccc(-c4ccc(Cl)cc4)cc3c2=O)C1 (stereo unspecified) | 

Second part, the compound before the results:

Row | Compound | Ki [1] | Cmax [3] | Kb [5] | E/Emax [6] | other results
9 | CCN1CCCC(CCn2c(-c3ccccc3OC)nc3ccc(-c4ccc(Cl)cc4)cc3c2=O)C1 (stereo unspecified) | > 10000 nM |  |  |  | 
10 | CCN1CCC[C@H](Cn2c(C(C)C)nc3ccc(-c4ccc(F)cc4)cc3c2=O)C1 | 40 nM |  |  |  | 
11 | CCN1CCC[C@H](Cn2c(-c3ccccc3C)nc3ccc(-c4ccc(Cl)cc4)cc3c2=O)C1 | 1.7 nM | 120 nM | 2.8 nM | 0% | solubility [7]: 80 µM (≈ 37.8 µg/mL); IC50 [2]: 6100 nM; Activity [8]: -17%; Cmax [9]: 2200 nM; Ki [4]: 120 nM; Drug uptake [10]: 22%; Activity [11]: -13%
12 | CC(C)N1CCC[C@H](Cn2cnc3ccc(Oc4ccc(F)cc4)cc3c2=O)C1 | 18 nM |  | 45 nM | 2% | solubility [7]: 450 µM (≈ 178 µg/mL); IC50 [2]: 21000 nM; Ki [4]: > 1000 nM
13 | CCN1CCC[C@@H](Cn2c(-c3ccccc3C)nc3ccc(-c4ccc(Cl)cc4)cc3c2=O)C1 | 71 nM |  | 250 nM | 10% | 
14 | Cc1ccccc1-c1nc2ccc(-c3ccc(Cl)cc3)cc2c(=O)n1CC1CN(C(C)C)CCO1 (stereo unspecified) | 190 nM |  |  |  | 
15 | CCN1CCC[C@H](Cn2c(-c3ccccc3C)nc3ccc(OC(F)(F)F)cc3c2=O)C1 | 16 nM |  |  |  | 
16 | CCN1CCCC(Cn2c(-c3ccccc3C)nc3ccc(OC(F)(F)F)cc3c2=O)C1 (stereo unspecified) | 24 nM | 240 nM | 45 nM | 4% | 
17 | Cc1ccccc1-c1nc2ccc(Oc3ccc(F)cc3)cc2c(=O)n1C[C@H]1CCCN(C(C)C)C1 (stereo in doubt; 36) | 0.86 nM | 90 nM |  |  | solubility [7]: 250 µM (≈ 121 µg/mL); IC50 [2]: 90 nM; Activity [8]: -7%; Cmax [9]: 3100 nM; Ki [4]: > 1000 nM; Drug uptake [10]: 1%; Activity [11]: -19%
18 | CCN1CCCC(Cn2c(-c3ccccc3OC)nc3cc(-c4ccc(Cl)cc4)ccc3c2=O)C1 (stereo unspecified) | > 10000 nM |  |  |  | 
19 | CC(C)N1CCCC(Cn2c(-c3ccc(OCCO)cc3F)nc3ccc(Oc4ccc(F)cc4)cc3c2=O)C1 (racemic) |  |  |  |  | Activity [8]: 4%; Cmax [9]: 5700 nM; Drug uptake [10]: < 0.001%
20 | Cc1ccccc1-c1nc2ccc(-c3ccc(Cl)cc3)cc2c(=O)n1CC1CCCN(CCC(F)(F)F)C1 (stereo unspecified) | 250 nM |  |  |  | 
